Laboratory results as given in ChEMBL document CHEMBL1914282 (J Med Chem, 2011).
pEC50, pIC50: −log10 of the molar value. Active and inactive are the calls of the source. The rule behind the calls is not given here.

Assays:
[1] = target: T1, G-protein coupled receptor 35 (Homo sapiens, UniProt Q9HC97); assay: Agonist activity at GPR35 in human HT-29 cells assessed as desensitization of 1 uM zaprinast-induced DMR after 1 hr by dynamic mass redistribution assay; format: functional, cell-based
[2] = target: T1, G-protein coupled receptor 35; assay: Agonist activity at GPR35 in human U20S cells expressing beta-lactamase and GPR35-GA14-VP16 transcription factor fusion protein assessed as transcriptional activation after 5 hrs by tango beta-arrestin translocation reporter assay; format: functional, cell-based, U2OS; details: for EC50: u2os; for pEC50: read-out: EC50
Outline: (§1)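 Tango GPR35-bla U2OS cells, which express GPR35–TEV site–Gal4-VP16 and β-arrestin/TEV protease, seeded at 10000 cells/well and cultured overnight. Ligand stimulation for 5 h at 37 °C/5% CO2, then 2 h with LiveBLAzer FRET B/G substrate.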

[3] = target: T1, G-protein coupled receptor 35; assay: Agonist activity at GPR35 in human HT-29 cells after 1 hr by dynamic mass redistribution assay; format: functional, cell-based
Outline: (§2)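 HT-29 monolayer grown overnight on resonant waveguide grating biosensor plates. Cells washed twice, held in HBSS (20 mM Hepes, pH 7.1) for 1 h at 26 °C, then a 2 min baseline taken before compound addition. Response recorded as resonant wavelength shift (pm) over 1 h. Compounds diluted from 10 mM DMSO stocks.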

[4] = target: T1, G-protein coupled receptor 35; assay: Agonist activity at GPR35 in human U20S cells expressing beta-lactamase and GPR35-GA14-VP16 transcription factor fusion protein assessed as transcriptional activation up to 128 uM after 5 hrs by tango beta-arrestin translocation reporter assay; format: functional, cell-based; details: U2OS
Outline: as §1, with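 “substrate. Coumarin:fluorescein ratio read as reporter response, doses up to 128 μM, n = 4.” for “substrate.”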

[5] = target: T1, G-protein coupled receptor 35; assay: Agonist activity at GPR35 in human HT-29 cells after 1 hr by dynamic mass redistribution assay in presence of 64 uM GPR35 antagonist SPB05142; format: functional, cell-based
[6] = target: T1, G-protein coupled receptor 35; assay: Agonist activity at GPR35 in human HT-29 cells after 1 hr by dynamic mass redistribution assay relative to zaprinast; format: functional, cell-based; parameters: concentration or dose not given beside the values
Outline: as §2, with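 “h. […]” for “h.”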

[7] = target: T1, G-protein coupled receptor 35; assay: Agonist activity at GPR35 in human HT-29 cells after 1 hr by dynamic mass redistribution assay in presence of GPR35 antagonist SPB05142; format: functional, cell-based
[8] = target: T1, G-protein coupled receptor 35; assay: Agonist activity at GPR35 in human U20S cells expressing beta-lactamase and GPR35-GA14-VP16 transcription factor fusion protein assessed as transcriptional activation after 5 hrs by tango beta-arrestin translocation reporter assay relative to zaprinast; format: functional, cell-based; details: U2OS
Outline: as §1, with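 “substrate. Coumarin:fluorescein ratio read as reporter response, doses up to 128 μM, n = 4.” for “substrate.”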

HT-29 = assay: Induction of dynamic mass redistribution in human HT-29 cells transfected with receptor-targeting iRNA-based shRNA for GPR35 knock out at 10 uM; format: functional, cell-based
Outline: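 HT-29 seeded on biosensor plates at 5000 cells/well, 24 h at 37 °C. Transiently transfected with GFP-tagged shRNA plasmids against human GPR35, or control plasmid, at 0.05 μg DNA per well. Medium changed on day 3. About 48 h post-transfection, DMR agonist assay run with compounds at 10 μM, four replicates.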

[9] = target: T1, G-protein coupled receptor 35; assay: Agonist activity at GPR35 in human HT-29 cells assessed as receptor internalization at 1 uM after 1 hr by fluorescence imaging; format: functional, cell-based
Outline: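 HT-29 seeded in chamber slides at 10000 cells/well and grown 24 h at 37 °C. Cells exposed to compound or DMSO for 1 h at 37 °C, fixed in 4% formaldehyde, then blocked and permeabilized. Stained with anti-GPR35 (intracellular domain, 1:500, 24 h), then a fluorescent secondary antibody (1:500, 1 h, room temperature). GPR35 location assessed by confocal imaging.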

T1 sequence (Q9HC97 whole entry, the tested form may be a part): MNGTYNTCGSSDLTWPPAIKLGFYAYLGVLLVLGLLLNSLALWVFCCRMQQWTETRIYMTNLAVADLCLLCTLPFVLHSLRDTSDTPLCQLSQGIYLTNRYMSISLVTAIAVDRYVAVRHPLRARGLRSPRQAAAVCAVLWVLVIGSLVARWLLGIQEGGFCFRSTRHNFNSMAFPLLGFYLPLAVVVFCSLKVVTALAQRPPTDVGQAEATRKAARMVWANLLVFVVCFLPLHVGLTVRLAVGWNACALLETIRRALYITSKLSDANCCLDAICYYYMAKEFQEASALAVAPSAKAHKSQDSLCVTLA

Row | EC50 [2] | pEC50 [3] | Activity [4] | Activity [9] | SMILES | pIC50 [1] | Activity [5] | Activity [6] [%] | Activity [7] | Activity [8] | pEC50 [2] | Activity (HT-29)
1 | Not Active | 4.82 |  |  | CCCCc1ccc(C2(C)OC(=C(C#N)C#N)C(C#N)=C2C)cc1 (configuration not stated) | 5.19 |  |  |  |  |  | 
2 | Not Active | 4.37 |  |  | O=C(O)c1cc2sccc2s1 | 4.24 |  |  |  |  |  | 
3 |  | 7.19 |  | Active | Cc1c(C(=O)O)sc2c(Br)csc12 | 6.96 | inactive | 105 | inactive | 104% | 4.82 | inactive
4 | Not Active | 4.27 |  |  | CC1=C(C#N)C(=C(C#N)C#N)OC1(C)c1ccc(F)cc1F (configuration not stated) | 4.31 |  |  |  |  |  | 
5 | Not Active |  |  |  | CCOC(=O)c1sc2c(Br)csc2c1C |  |  |  |  |  |  | 
6 |  | 7.49 |  |  | CC1=C(C#N)C(=C(C#N)C#N)OC1(C)c1ccc(Cl)c(Cl)c1 (configuration not stated) | 7.22 | inactive | 97 | inactive | 29% | 4.99 | inactive
7 |  | 5.72 |  |  | CCCCCCCCCCCc1c(C(=O)O)sc2c(Br)csc12 | 6.24 | inactive | 87 | inactive | 55% | 4.64 | 
8 | Not Active | 5.64 | inactive |  | CCCCCCCCCCCCCc1c(C(=O)O)sc2c(Br)csc12 | 5.73 | inactive | 77 | inactive | inactive |  | 
9 | Not Active | 5.34 |  |  | CCCCCCCCCCCCCCCc1c(C(=O)O)sc2c(Br)csc12 | 5.23 |  |  |  |  |  | 

Second part, the compound before the results:

Row | SMILES | EC50 [2] | pEC50 [3] | Activity [4] | Activity [9] | pIC50 [1] | Activity [5] | Activity [6] [%] | Activity [7] | Activity [8] | pEC50 [2] | Activity (HT-29)
10 | CC1=C(C#N)C(=C(C#N)C#N)OC12c1ccccc1-c1ccccc12 |  | 5.18 | inactive |  | 4.67 | inactive | 90 | inactive |  |  | 
11 | CCCCCCCCc1c(C(=O)O)sc2c(Br)csc12 |  | 5.84 |  |  | 5.98 | inactive | 103 | inactive | 8% | < 4.30 | 
12 | CC1=C(C#N)C(=C(C#N)C#N)OC1(c1ccccc1)C(F)(F)F (configuration not stated) |  | 5.46 |  |  | 5.71 | inactive | 99 | inactive | 14% | < 4.30 | 
13 | CC1=C(C#N)C(=C(C#N)C#N)OC1(C)C |  | 4.77 |  |  | 4.92 | inactive | 87 | inactive | Active | < 4.30 | inactive
14 | CCCCCCc1c(C(=O)O)sc2ccsc12 |  | 5.46 |  |  | 5.83 | Active | 99 | Active | 20% | < 4.30 | 
15 | CC1=C(C#N)C(=C(C#N)C#N)OC1(C)c1c(F)c(F)c(F)c(F)c1F (configuration not stated) | Not Active | 5.47 |  |  | 5.35 |  |  |  |  |  | 
16 | CC1=C(C#N)C(=C(C#N)C#N)OC1(C)c1ccc(Cl)c(Cl)c1Cl (configuration not stated) |  | 4.95 | inactive |  | 4.99 | Active | 90 | Active |  |  | 
17 | CC1=C(C#N)C(=C(C#N)C#N)OC12CCCCC2 |  | 4.34 |  |  | 4.79 | Active | 106 | Active | Active | < 4.30 | 
18 | Cc1csc2c1sc1cc(C(=O)O)sc12 |  | 5.22 |  |  | 5.22 | Active | 118 | Active | 19% | < 4.30 | inactive
19 | CCCOc1ccccc1-c1nc2[nH]nnc2c(=O)[nH]1 |  |  |  |  |  |  |  |  |  |  | inactive
20 | CCCCCCc1csc2cc(C(=O)O)sc12 |  | 5.03 |  |  | 5.33 | inactive | 103 | inactive | 9% | < 4.30 | 
